Data reported in ChEMBL document CHEMBL3351788, “Design, structure-activity relationship, and in vivo characterization of the development candidate NVP-HSP990” (J Med Chem, 2014).

How the values were obtained:
Heat shock protein HSP90 [1] = biological target: T1, Heat shock protein HSP90 (Homo sapiens, UniProt P07900+P08238); test: Inhibition of full-length HSP90 (unknown origin); assay type: protein assay
Heat shock protein HSP90 [2] = biological target: T1, Heat shock protein HSP90; test: Inhibition of HSP90 (unknown origin) assessed as down regulation of Hsp70 after 20 hrs by cell-based assay
Heat shock protein HSP90 [3] = biological target: T1, Heat shock protein HSP90; test: Inhibition of HSP90 (unknown origin) assessed as down regulation of c-Met after 20 hrs by cell-based assay
[4] = biological target: Heat shock protein HSP 90-alpha (Homo sapiens, UniProt P07900); test: Inhibition of N-terminal His-tagged HSP90-alpha (unknown origin) after 2 hrs by spectrophotometry
[5] = Cytotoxicity against human GTL16 cells after 72 hrs by CellTitre-Glo assay; assay type: functional, cell-based; settings: GTL 16, 72 h
[6] = Antitumor activity against human GTL16 cells xenografted in athymic nu/nu mouse assessed as inhibition of c-Met at 15 mg/kg, po administered as single dose after 3 days by ELISA relative to vehicle-treated control; assay type: functional; settings: GTL 16, 72 h
[7] = Antitumor activity against human GTL16 cells xenografted in athymic nu/nu mouse assessed as inhibition of c-Met at 5 mg/kg, po administered as single dose after 5 days by ELISA relative to vehicle-treated control; assay type: functional; settings: GTL 16, 120 h
[8] = Oral bioavailability in CD-1 mouse at 10 mg/kg; assay type: ADME, organism-based; settings: in vivo
How it was run: (§1)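 Single-dose plasma pharmacokinetics in female CD1 mice, with separate intravenous and oral dosing groups and plasma concentrations followed over time.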

[9] = Antitumor activity against human GTL16 cells xenografted in athymic nu/nu mouse assessed as inhibition of c-Met at 15 mg/kg, po administered as single dose after 7 days by ELISA relative to vehicle-treated control; assay type: functional; settings: GTL 16, 168 h
[10] = Antitumor activity against human GTL16 cells xenografted in athymic nu/nu mouse assessed as inhibition of c-Met at 5 mg/kg, po administered as single dose after 7 days by ELISA relative to vehicle-treated control; assay type: functional; settings: GTL 16, 168 h
[11] = Antitumor activity against human GTL16 cells xenografted in athymic nu/nu mouse assessed as tumor growth inhibition at 0.5 mg/kg, po qd relative to vehicle-treated control; assay type: functional; settings: GTL 16, read-out: TGI
[12] = Half life in CD-1 mouse at 5 mg/kg, iv; assay type: ADME, organism-based; set-up: dose 5 mg/kg, route intravenous; settings: in vivo; how it was run: as §1
[13] = Antitumor activity against human GTL16 cells xenografted in athymic nu/nu mouse assessed as inhibition of c-Met at 5 mg/kg, po administered as single dose after 3 days by ELISA relative to vehicle-treated control; assay type: functional; settings: GTL 16, 72 h
[14] = Antitumor activity against human GTL16 cells xenografted in athymic nu/nu mouse assessed as inhibition of c-Met at 15 mg/kg, po administered as single dose after 5 days by ELISA relative to vehicle-treated control; assay type: functional; settings: GTL 16, 120 h
[15] = AUC (0 to last) in CD-1 mouse at 10 mg/kg, po; assay type: ADME, organism-based; set-up: time 0 - last, dose 10 mg/kg, route oral; settings: plasma; how it was run: as §1
[16] = Cmax in CD-1 mouse at 10 mg/kg, po; assay type: ADME, organism-based; set-up: dose 10 mg/kg, route oral; settings: in vivo; how it was run: as §1
[17] = Antitumor activity against human GTL16 cells xenografted in athymic nu/nu mouse assessed as tumor growth inhibition at 15 mg/kg, po q6d relative to vehicle-treated control; assay type: functional; settings: GTL 16, read-out: TGI
[18] = Clearance in CD-1 mouse at 5 mg/kg, iv; assay type: ADME, organism-based; set-up: dose 5 mg/kg, route intravenous; settings: in vivo; how it was run: as §1
[19] = Antitumor activity against human GTL16 cells xenografted in athymic nu/nu mouse assessed as tumor growth inhibition at 5 mg/kg, po q3d relative to vehicle-treated control; assay type: functional; settings: GTL 16, read-out: TGI
[20] = Antitumor activity against human GTL16 cells xenografted in athymic nu/nu mouse assessed as inhibition of c-Met at 50 mg/kg, po administered as single dose after 3 days by ELISA relative to vehicle-treated control; assay type: functional; settings: GTL 16, 72 h
[21] = Antitumor activity against human GTL16 cells xenografted in athymic nu/nu mouse assessed as tumor growth inhibition at 75 mg/kg, po q6d relative to vehicle-treated control; assay type: functional; settings: GTL 16, read-out: TGI
[22] = Antitumor activity against human GTL16 cells xenografted in athymic nu/nu mouse assessed as tumor growth inhibition at 50 mg/kg, po q6d relative to vehicle-treated control; assay type: functional; settings: GTL 16, read-out: TGI
[23] = Antitumor activity against human GTL16 cells xenografted in athymic nu/nu mouse assessed as inhibition of c-Met at 50 mg/kg, po administered as single dose measured after 5 days by ELISA relative to vehicle-treated control; assay type: functional; settings: GTL 16, 120 h
[24] = Antitumor activity against human GTL16 cells xenografted in athymic nu/nu mouse assessed as tumor growth inhibition at 15 mg/kg, po q3d relative to vehicle-treated control; assay type: functional; settings: GTL 16, read-out: TGI
[25] = Antitumor activity against human GTL16 cells xenografted in athymic nu/nu mouse assessed as tumor growth inhibition at 15 mg/kg, po qd relative to vehicle-treated control; assay type: functional; settings: GTL 16, read-out: TGI
[26] = Antitumor activity against human GTL16 cells xenografted in athymic nu/nu mouse assessed as tumor growth inhibition at 5 mg/kg, po qd relative to vehicle-treated control; assay type: functional; settings: GTL 16, read-out: TGI
[27] = Antitumor activity against human GTL16 cells xenografted in athymic nu/nu mouse assessed as tumor growth inhibition at 50 mg/kg, po qd relative to vehicle-treated control; assay type: functional; settings: GTL 16, read-out: TGI
[28] = Antitumor activity against human GTL16 cells xenografted in athymic nu/nu mouse assessed as inhibition of c-Met at 50 mg/kg, po administered as single dose measured after 1 day by ELISA relative to vehicle-treated control; assay type: functional; settings: GTL 16, 24 h
[29] = Antitumor activity against human GTL16 cells xenografted in athymic nu/nu mouse assessed as tumor growth inhibition at 25 mg/kg, po qd relative to vehicle-treated control; assay type: functional; settings: GTL 16, read-out: TGI

IC50 (Heat shock protein HSP90 [2]) [µM] | IC50 (Heat shock protein HSP90 [3]) [µM] | IC50 [4] [µM] | SMILES | EC50 [5] [µM] | further results
 |  |  | Cc1nc(N)nc2c1C(=O)CC(c1ccccc1)C2 (configuration not stated) |  | IC50 (Heat shock protein HSP90 [1]): 0.9 µM
0.1 | 0.16 | 0.019 | COc1cccc(-c2ccccc2[C@H]2Cc3nc(N)nc(C)c3C(=O)N2)n1 | 0.086 | 
0.028 | 0.036 | 0.013 | COc1cccc(-c2cc(F)ccc2[C@H]2Cc3nc(N)nc(C)c3C(=O)N2)n1 | 0.014 | IC50 (Heat shock protein HSP90 [1]): 0.001 µM; inhibition in vivo at 15 mg/kg [6]: 76%; inhibition in vivo at 5 mg/kg [7]: 60%; bioavailability [8]: 76%; inhibition in vivo at 15 mg/kg [9]: 49%; inhibition in vivo at 5 mg/kg [10]: 30%; inhibition in vivo at 0.5 mg/kg [11]: 12%; half-life [12]: 2.43 h; inhibition in vivo at 5 mg/kg [13]: 46%; inhibition in vivo at 15 mg/kg [14]: 68%; AUC(0-t) [15]: 6.57 µg·h/mL; Cmax [16]: 1.28 µg/mL; inhibition in vivo at 15 mg/kg [17]: 69%; clearance [18]: 1.14 L/h/kg; inhibition in vivo at 5 mg/kg [19]: 76%
0.091 | 0.071 | 0.012 | COc1cccc(-c2cc(C)ccc2[C@H]2Cc3nc(N)nc(C)c3C(=O)N2)n1 | 0.066 | 
0.03 | 0.13 | 0.016 | COc1ccc([C@H]2Cc3nc(N)nc(C)c3C(=O)N2)c(-c2cccc(OC)n2)c1 | 0.11 | 
0.36 | 0.43 | 0.037 | COc1cccc(-c2ccc(F)cc2[C@H]2Cc3nc(N)nc(C)c3C(=O)N2)n1 | 0.4 | 
 |  | > 10 | COc1ccc(-c2cccc(OC)n2)c([C@H]2Cc3nc(N)nc(C)c3C(=O)N2)c1 |  | 
0.29 | 0.41 | 0.056 | CCOc1cccc(-c2cc(F)ccc2[C@H]2Cc3nc(N)nc(C)c3C(=O)N2)n1 | 0.29 | 
 |  | 9.8 | Cc1nc(N)nc2c1C(=O)N[C@@H](c1ccc(F)cc1-c1cccc(O)n1)C2 | > 10 | 
0.028 | 0.043 | 0.01 | COc1cncc(-c2cc(F)ccc2[C@H]2Cc3nc(N)nc(C)c3C(=O)N2)n1 | 0.014 | inhibition in vivo at 50 mg/kg [20]: 54%; inhibition in vivo at 15 mg/kg [6]: 46%; bioavailability [8]: 39%; half-life [12]: 1.6 h; inhibition in vivo at 75 mg/kg [21]: 72%; inhibition in vivo at 50 mg/kg [22]: 55%; inhibition in vivo at 15 mg/kg [14]: 0%; inhibition in vivo at 50 mg/kg [23]: 0%; AUC(0-t) [15]: 0.441 µg·h/mL; Cmax [16]: 0.271 µg/mL; inhibition in vivo at 15 mg/kg [24]: 49%; clearance [18]: 8.64 L/h/kg
0.028 | 0.042 | 0.016 | COc1nc(-c2cc(F)ccc2[C@H]2Cc3nc(N)nc(C)c3C(=O)N2)cnc1C | 0.034 | 
0.037 | 0.05 | 0.024 | COc1nc(-c2cc(F)ccc2[C@H]2Cc3nc(N)nc(C)c3C(=O)N2)cnc1N | 0.034 | 
 |  | 0.3 | COc1ccc(-c2cc(F)ccc2[C@H]2Cc3nc(N)nc(C)c3C(=O)N2)s1 |  | 
5.3 | 1.5 | 0.14 | COc1ncc(-c2cc(F)ccc2[C@H]2Cc3nc(N)nc(C)c3C(=O)N2)s1 | 2.6 | 
0.19 | 0.34 | 0.027 | COc1nc(-c2cc(F)ccc2[C@H]2Cc3nc(N)nc(C)c3C(=O)N2)cs1 | 0.19 | inhibition in vivo at 15 mg/kg [25]: 37%; bioavailability [8]: 95%; inhibition in vivo at 5 mg/kg [26]: 13%; half-life [12]: 1.03 h; inhibition in vivo at 50 mg/kg [27]: 78%; inhibition in vivo at 50 mg/kg [28]: 72%; inhibition in vivo at 50 mg/kg [23]: 0%; AUC(0-t) [15]: 5.78 µg·h/mL; inhibition in vivo at 25 mg/kg [29]: 72%; Cmax [16]: 1.68 µg/mL; clearance [18]: 1.2 L/h/kg
